Measurements: ChEMBL document CHEMBL1125290, “Bis basic substituted diaminobenzobisthiazoles as potential antiarthritic agents” (1992)
“And” between values parts separate entries of the source, which are not always exact repeats. Equal entries are not always repeated.

What was measured:
Rattus norvegicus [1] = assay: Antiinflammatory activity against carrageenan induced rat paw edema (CPE), dosed orally; type: functional
Method in brief: (§1)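 Male Sprague–Dawley rats (150 ± 10 g), five per group. Compound or vehicle given orally in 0.5% methylcellulose 1 h before subplantar injection of 0.1 mL 1% carrageenan in saline into the right hind paw. Paw volume measured by mercury displacement before dosing and 3 h after carrageenan; the difference is the edema volume. ANOVA with Dunnett's t test.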

Mus musculus [2] = assay: Percent suppression of plaque forming cells in spleen cell suspension at a dose of 200 mg/kg, po. in AKR mice, p<0.05; type: functional
Rattus norvegicus [3] = assay: Antiinflammatory activity against D-adjuvant arthritis in injected rat paw at the dose of 50 mg/kg by oral administration; type: functional
Mus musculus [4] = assay: Percent suppression of plaque forming cells in spleen cell suspension at a dose of 100 mg/kg, po. in AKR mice, p<0.05; type: functional
Rattus norvegicus [5] = assay: Antiinflammatory activity against D-adjuvant arthritis in uninjected rat paw at the dose of 50 mg/kg by oral administration; type: functional
Method in brief: (§2)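 Rat developing adjuvant arthritis screen with oral dosing on a prophylactic protocol. Percent change in body weight versus untreated animals was recorded as a preliminary toxicity sign. Significance was assessed against controls by two-tailed Student's t test, p < 0.05.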

Rattus norvegicus [6] = assay: Antiinflammatory activity dosed orally against D-adjuvant arthritis in uninjected rat paw at 50 mg/kg; type: functional; conditions: route oral
Mus musculus [7] = assay: Percent suppression of plaque forming cells in spleen cell suspension at a dose of 50 mg/kg, po. in AKR mice, p<0.05; type: functional
Rattus norvegicus [8] = organism: Rattus norvegicus; assay: Antiinflammatory activity in D-adjuvant induced arthritis in rat measured by the change in body weight; type: functional; design: concentration or dose not given beside the values
Rattus norvegicus [9] = assay: Antiinflammatory activity against D-adjuvant arthritis in injected rat paw at the dose of 100 mg/kg by oral administration; type: functional
Rattus norvegicus [10] = assay: Antiinflammatory activity against D-adjuvant arthritis in uninjected rat paw at the dose of 100 mg/kg by oral administration; type: functional
Rattus norvegicus [11] = assay: Antiinflammatory activity dosed orally against carrageenan induced rat paw edema(CPE); type: functional; method in brief: as §1
Rattus norvegicus [12] = assay: Antiinflammatory activity dosed orally against D-adjuvant arthritis in rat.; type: functional
Rattus norvegicus [13] = assay: Antiinflammatory activity against D-adjuvant arthritis in injected rat paw at the dose of 25 mg/kg by oral administration; type: functional
Rattus norvegicus [14] = assay: Antiinflammatory activity against D-adjuvant arthritis in uninjected rat paw at the dose of 25 mg/kg by oral administration; type: functional
Rattus norvegicus [15] = assay: Antiinflammatory activity dosed orally against D-adjuvant arthritis in rat measured by the change in the weight of the body; type: functional
Rattus norvegicus [16] = assay: Antiinflammatory activity against D-adjuvant arthritis in uninjected rat paw at the dose of 5 mg/kg by oral administration; type: functional
Rattus norvegicus [17] = assay: Antiinflammatory activity against D-adjuvant arthritis in injected rat paw at the dose of 5 mg/kg by oral administration; type: functional
Rattus norvegicus [18] = assay: Antiinflammatory activity dosed orally against D-adjuvant arthritis in uninjected rat paw at 100 mg/Kg; type: functional; conditions: po
Rattus norvegicus [19] = assay: Antiinflammatory activity dosed orally against D-adjuvant arthritis in injected rat paw at 50 mgKg; type: functional
Rattus norvegicus [20] = assay: Antiinflammatory activity dosed orally against D-adjuvant arthritis in injected rat paw at 100 mg/Kg; type: functional; conditions: po
Mus musculus [21] = assay: Percent suppression of plaque forming cells in spleen cell suspension at a dose of 125 mg/kg, po. in AKR mice; type: functional
Rattus norvegicus [22] = assay: Antiinflammatory activity dosed orally against carrageenan induced rat paw edema(CPE).value in the parentheses is the dose(mg/kg).; type: functional; method in brief: as §1
Rattus norvegicus [23] = assay: Antiinflammatory activity against D-adjuvant arthritis in uninjected rat paw at the dose of 200 mg/kg by oral administration; type: functional
Rattus norvegicus [24] = assay: Antiinflammatory activity against D-adjuvant arthritis in injected rat paw at the dose of 200 mg/kg by oral administration; type: functional
Rattus norvegicus [25] = assay: Antiinflammatory activity against D-adjuvant arthritis in injected rat paw at the dose of 10 mg/kg by oral administration; type: functional
Rattus norvegicus [26] = assay: Antiinflammatory activity against D-adjuvant arthritis in uninjected rat paw at the dose of 10 mg/kg by oral administration; type: functional
Rattus norvegicus [27] = assay: Antiinflammatory activity against D-adjuvant arthritis in injected rat paw at the dose of 2.5 mg/kg by oral administration; type: functional
Method in brief: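 Rats dosed orally in a developing adjuvant arthritis screen; swelling of the adjuvant-injected paw scored against untreated arthritic controls. Significance by two-tailed Student's t test, p < 0.05. Percent change in body weight versus untreated animals recorded as a preliminary toxicity indication.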

Rattus norvegicus [28] = assay: Antiinflammatory activity against D-adjuvant arthritis in injected rat paw at the dose of 1.0 mg/kg by oral administration; type: functional; method in brief: as §2
Rattus norvegicus [29] = assay: Antiinflammatory activity against D-adjuvant arthritis in uninjected rat paw at the dose of 1.0 mg/kg by oral administration; conditions: read-out: Inhibition

CCN(CC)CC(=O)Nc1nc2cc3nc(NC(=O)CN(CC)CC)sc3cc2s1
Inhibition (Rattus norvegicus [1]): 9% | Activity (Mus musculus [2]): 83% | inhibition in vivo at 50 mg/kg (Rattus norvegicus [3]): 76% | Activity (Mus musculus [4]): 82% | inhibition in vivo at 50 mg/kg (Rattus norvegicus [5]): 98% | inhibition in vivo at 50 mg/kg (Rattus norvegicus [6]): 98% | Activity (Mus musculus [7]): 67%

CCN(CC)CC(=O)Nc1nc2c(cc(Cl)c3nc(NC(=O)CN(CC)CC)sc32)s1
Inhibition (Rattus norvegicus [1]): 35% | Activity (Rattus norvegicus [8]): -58% | inhibition in vivo at 100 mg/kg (Rattus norvegicus [9]): 0% | inhibition in vivo at 100 mg/kg (Rattus norvegicus [10]): 62%

O=P1(N(CCCl)CCCl)NCCCO1 (stereo not drawn) [CYCLOPHOSPHAMIDE ANHYDROUS]
Inhibition (Rattus norvegicus [11]): 18% | Body weight change (Rattus norvegicus [12]): -19% | inhibition in vivo at 25 mg/kg (Rattus norvegicus [13]): 86% | inhibition in vivo at 25 mg/kg (Rattus norvegicus [14]): 100%

CCN(CC)C(C)C(=O)Nc1nc2cc3nc(NC(=O)C(C)N(CC)CC)sc3cc2s1.Cl.Cl (stereo not drawn)
Inhibition (Rattus norvegicus [11]): 0% | Activity (Rattus norvegicus [15]): -19% | inhibition in vivo at 50 mg/kg (Rattus norvegicus [3]): 0% | inhibition in vivo at 50 mg/kg (Rattus norvegicus [5]): 0%

CCN(CC)CC(=O)Nc1nc2cc3sc(NC(=O)CN(CC)CC)nc3cc2s1.Cl.Cl
Inhibition (Rattus norvegicus [1]): 9% | inhibition in vivo at 5 mg/kg (Rattus norvegicus [16]): 0% | Activity (Rattus norvegicus [8]): -33% | inhibition in vivo at 5 mg/kg (Rattus norvegicus [17]): 11%

CCN(CC)CCOc1ccc2c(c1)C(=O)c1cc(OCCN(CC)CC)ccc1-2 [TILORONE]
Inhibition (Rattus norvegicus [1]): 0% | inhibition in vivo at 100 mg/kg (Rattus norvegicus [18]): 45% | Inhibition (Rattus norvegicus [19]): 53% | inhibition in vivo at 100 mg/kg (Rattus norvegicus [20]): 59% | Activity (Rattus norvegicus [8]): 10% | Activity (Mus musculus [21]): 28%

CC1CCC(NCC(=O)Nc2nc3cc4nc(NC(=O)CNC5CCC(C)CC5)sc4cc3s2)CC1 (stereo not drawn)
Inhibition (Rattus norvegicus [22]): 3% | inhibition in vivo at 50 mg/kg (Rattus norvegicus [3]): 21% | inhibition in vivo at 50 mg/kg (Rattus norvegicus [5]): 54% | Activity (Rattus norvegicus [8]): -4%

CCN(CC)CC(=O)Nc1nc2cc3nc(NC(=O)CCl)sc3cc2s1
Inhibition (Rattus norvegicus [11]): 25% | inhibition in vivo at 50 mg/kg (Rattus norvegicus [3]): 38% | Body weight change (Rattus norvegicus [12]): -16% | inhibition in vivo at 50 mg/kg (Rattus norvegicus [5]): 0%

O=C(CN1CCSCC1)Nc1nc2cc3nc(NC(=O)CN4CCSCC4)sc3cc2s1
Inhibition (Rattus norvegicus [1]): 7% | inhibition in vivo at 200 mg/kg (Rattus norvegicus [23]): 43% | inhibition in vivo at 200 mg/kg (Rattus norvegicus [24]): 0% | Activity (Rattus norvegicus [8]): 6%

CCN(CC)CC(=O)Nc1nc2c(Cl)c3nc(NC(=O)CN(CC)CC)sc3c(Cl)c2s1
Inhibition (Rattus norvegicus [1]): 19% | inhibition in vivo at 10 mg/kg (Rattus norvegicus [25]): 30% | inhibition in vivo at 10 mg/kg (Rattus norvegicus [26]): 71% | Activity (Rattus norvegicus [8]): -33%

CNc1nc2cc3nc(NC)sc3cc2s1.Cl.Cl
Inhibition (Rattus norvegicus [1]): 24% | inhibition in vivo at 25 mg/kg (Rattus norvegicus [13]): 71% | Activity (Rattus norvegicus [8]): -30% | inhibition in vivo at 25 mg/kg (Rattus norvegicus [14]): 100%

Nc1nc2c(Cl)c3nc(N)sc3c(C(F)(F)F)c2s1
Inhibition (Rattus norvegicus [1]): 13% | inhibition in vivo at 200 mg/kg (Rattus norvegicus [23]): 12% | inhibition in vivo at 200 mg/kg (Rattus norvegicus [24]): 0% | Activity (Rattus norvegicus [8]): 3%

COc1ccc2c(c1)c(CC(=O)O)c(C)n2C(=O)c1ccc(Cl)cc1 [INDOMETHACIN]
Inhibition (Rattus norvegicus [11]): 63% and 34% | inhibition in vivo at 2.5 mg/kg (Rattus norvegicus [27]): 71% | Body weight change (Rattus norvegicus [12]): 18% and 28% | inhibition in vivo at 1 mg/kg (Rattus norvegicus [28]): 61% | inhibition in vivo at 1 mg/kg (Rattus norvegicus [29]): 69%

Nc1nc2cc3sc(N)nc3cc2s1
Inhibition (Rattus norvegicus [1]): 4% | inhibition in vivo at 10 mg/kg (Rattus norvegicus [25]): 88% | inhibition in vivo at 10 mg/kg (Rattus norvegicus [26]): 100% | Activity (Rattus norvegicus [8]): -30%

CC1CCCN(CC(=O)Nc2nc3cc4nc(NC(=O)CN5CCCC(C)C5)sc4cc3s2)C1 (stereo not drawn)
Inhibition (Rattus norvegicus [1]): 19% | inhibition in vivo at 200 mg/kg (Rattus norvegicus [23]): 63% | inhibition in vivo at 200 mg/kg (Rattus norvegicus [24]): 34% | Activity (Rattus norvegicus [8]): 6%

CCN(CC)CCNc1nc2cc3nc(NCCN(CC)CC)sc3cc2s1
Inhibition (Rattus norvegicus [1]): 14% | Activity (Rattus norvegicus [8]): 3% | inhibition in vivo at 100 mg/kg (Rattus norvegicus [9]): 33% | inhibition in vivo at 100 mg/kg (Rattus norvegicus [10]): 0%

CN(CC(=O)Nc1nc2cc3nc(NC(=O)CN(C)C4CCCCC4)sc3cc2s1)C1CCCCC1.Cl.Cl
Inhibition (Rattus norvegicus [1]): 6% | Activity (Rattus norvegicus [8]): -4% | inhibition in vivo at 100 mg/kg (Rattus norvegicus [9]): 32% | inhibition in vivo at 100 mg/kg (Rattus norvegicus [10]): 27%

O=C(O)CNc1nc2cc3nc(NCC(=O)O)sc3cc2s1
Inhibition (Rattus norvegicus [1]): 2% | inhibition in vivo at 200 mg/kg (Rattus norvegicus [23]): 2% | inhibition in vivo at 200 mg/kg (Rattus norvegicus [24]): 0% | Activity (Rattus norvegicus [8]): -25%

CCNCC(=O)Nc1nc2cc3nc(NC(=O)CNCC)sc3cc2s1.Cl.Cl
Inhibition (Rattus norvegicus [1]): 21% | inhibition in vivo at 25 mg/kg (Rattus norvegicus [13]): 79% | Activity (Rattus norvegicus [8]): -28% | inhibition in vivo at 25 mg/kg (Rattus norvegicus [14]): 100%

Nc1nc2cc3nc(N)sc3cc2s1
Inhibition (Rattus norvegicus [1]): 60% | Activity (Rattus norvegicus [8]): -20% | inhibition in vivo at 100 mg/kg (Rattus norvegicus [9]): 79% | inhibition in vivo at 100 mg/kg (Rattus norvegicus [10]): 92%

Cl.Cl.O=C(CN1CCCCC1)Nc1nc2cc3nc(NC(=O)CN4CCCCC4)sc3cc2s1
Inhibition (Rattus norvegicus [1]): 0.8% | inhibition in vivo at 200 mg/kg (Rattus norvegicus [23]): 79% | inhibition in vivo at 200 mg/kg (Rattus norvegicus [24]): 56% | Activity (Rattus norvegicus [8]): -6%

CCN(CC)CC(=O)Nc1nc2c(C(F)(F)F)c3nc(NC(=O)CN(CC)CC)sc3c(Cl)c2s1.Cl.Cl
Inhibition (Rattus norvegicus [1]): 18% | inhibition in vivo at 25 mg/kg (Rattus norvegicus [13]): 57% | Activity (Rattus norvegicus [8]): -22% | inhibition in vivo at 25 mg/kg (Rattus norvegicus [14]): 100%

CCN(CC)CCC(=O)Nc1nc2cc3nc(NC(=O)CCN(CC)CC)sc3cc2s1
Inhibition (Rattus norvegicus [11]): 16% | inhibition in vivo at 50 mg/kg (Rattus norvegicus [3]): 29% | Body weight change (Rattus norvegicus [12]): -5% | inhibition in vivo at 50 mg/kg (Rattus norvegicus [5]): 48%
